Source: the array DNA melting data of Ke et al. (doi:10.1101/2024.01.08.574731)

Assays:
[1] = folding enthalpy; higher = less favourable; fluorescence melt of hairpins on a sequencing array, two-state fit; details: sodium 0.088 M
In short: (§1)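 Cy3 fluorescence of library hairpins on a sequenced MiSeq flow cell, with annealed Cy3 and quencher oligos, was imaged in 50 mM Na-HEPES pH 8.0, 25 mM NaCl in 2.5 °C steps up to 60 °C. Signals were normalised to pre-quench Cy3 and to control variants. Melting temperature and folding enthalpy came from bootstrapped two-state fits, inverse-variance combined over four replicates. Fitted temperatures were raised by 9.35 °C to match UV melts.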

[2] = melting temperature; fluorescence melt of hairpins on a sequencing array, two-state fit, raised by 9.35 °C to match UV melts; details: sodium 0.088 M
In short: as §1

GATCGGAGCGCCGATC ((((((....))))))
folding enthalpy [1]: -31.4 kcal/mol
Tm [2]: 55 °C

GATCGTTCAGACGATC ((((((....))))))
folding enthalpy [1]: -38.9 kcal/mol
Tm [2]: 55.6 °C

GATCATCCTATGATC ((((((...))))))
folding enthalpy [1]: -33.1 kcal/mol
Tm [2]: 48.3 °C

GCGGTATCCGC ((((...))))
folding enthalpy [1]: -24 kcal/mol
Tm [2]: 54.9 °C

GTCTCCGAAAGGAACGAC ((((((....)))..)))
folding enthalpy [1]: -23.5 kcal/mol
Tm [2]: 36.3 °C

GTTGCGTCGAAAGACAAC (((..(((....))))))
folding enthalpy [1]: -13.8 kcal/mol
Tm [2]: 30.3 °C

GCCATACCGAAAGGTGGC (((..(((....))))))
folding enthalpy [1]: -24.4 kcal/mol
Tm [2]: 53.4 °C

GGTGATACGAAAGTAACC (((..(((....))))))
folding enthalpy [1]: -11.7 kcal/mol
Tm [2]: 33.6 °C

GTCCCCGAAAGGGTTGAC ((((((....)))..)))
folding enthalpy [1]: -15.3 kcal/mol
Tm [2]: 33.7 °C

GGAGTCGAAAGACGTCC ((((((....))).)))
folding enthalpy [1]: -14.7 kcal/mol
Tm [2]: 46 °C

GATCTACTGTAGATC ((((((...))))))
folding enthalpy [1]: -36.8 kcal/mol
Tm [2]: 41.1 °C

GGGAACGGAAACGCTCCC ((((.((....)).))))
folding enthalpy [1]: -36.6 kcal/mol
Tm [2]: 52.1 °C

GAGGACCGAAAGGTGCTC (((.(((....))).)))
folding enthalpy [1]: -32.2 kcal/mol
Tm [2]: 60.4 °C

GAGAGCGAAAGCTAGCTC ((((((....)))..)))
folding enthalpy [1]: -13.8 kcal/mol
Tm [2]: 36.6 °C

GCACACGAAAGTGCGTGC ((((((....)))..)))
folding enthalpy [1]: -17 kcal/mol
Tm [2]: 52.1 °C

GATGATGGAAACATCATC (((((((....)))))))
folding enthalpy [1]: -45 kcal/mol
Tm [2]: 58.1 °C

GGTGTGAAAACACC (((((....)))))
folding enthalpy [1]: -30.9 kcal/mol
Tm [2]: 57.3 °C

GATCCATGTATGGATC ((((((....))))))
folding enthalpy [1]: -42.6 kcal/mol
Tm [2]: 58 °C

GATCGAATCGTCGATC ((((((....))))))
folding enthalpy [1]: -32.1 kcal/mol
Tm [2]: 51.4 °C

GATCGCCACTGCGATC ((((((....))))))
folding enthalpy [1]: -42.9 kcal/mol
Tm [2]: 65.3 °C

CGTCGGCGGAAACGCACG (((..(((....))))))
folding enthalpy [1]: -18.3 kcal/mol
Tm [2]: 46.1 °C

GGCTTCGAAAGAAGTGCC ((((((....)))..)))
folding enthalpy [1]: -16.1 kcal/mol
Tm [2]: 42.6 °C

GATCGATTCATCGATC ((((((....))))))
folding enthalpy [1]: -39.9 kcal/mol
Tm [2]: 59.3 °C

GTACAGGGAAACCTGTAC (((((((....)))))))
folding enthalpy [1]: -40.3 kcal/mol
Tm [2]: 59.4 °C

GGAATGTCGAAAGACTCC (((..(((....))))))
folding enthalpy [1]: -14.3 kcal/mol
Tm [2]: 32.6 °C

GATCTCCCCAGAGATC ((((((....))))))
folding enthalpy [1]: -42.9 kcal/mol
Tm [2]: 55.7 °C

GCCTAGCGAAAGCGACGC ((.(.((....)).).))
folding enthalpy [1]: -15.3 kcal/mol
Tm [2]: 47.8 °C

GATCTCTAGAGAGATC ((((((....))))))
folding enthalpy [1]: -40.9 kcal/mol
Tm [2]: 51 °C

GACTAGACGAAAGTCGTC (((..(((....))))))
folding enthalpy [1]: -13 kcal/mol
Tm [2]: 38.9 °C

GCTCGTGGAAACGCGAGC (((((.(....).)))))
folding enthalpy [1]: -47.9 kcal/mol
Tm [2]: 63.2 °C

GGAGGTGGAAACACCTTC (.(((((....))))).)
folding enthalpy [1]: -29 kcal/mol
Tm [2]: 51.4 °C

GAGCGCCGAAAGGCCCTC (((.(((....))).)))
folding enthalpy [1]: -15.4 kcal/mol
Tm [2]: 47.6 °C

GGTCAAGGAAACTTGGTC (..((((....))))..)
folding enthalpy [1]: -13.9 kcal/mol
Tm [2]: 29.7 °C

GTACAGCGAAAGCTTAC (((.(((....))))))
folding enthalpy [1]: -13.1 kcal/mol
Tm [2]: 38.1 °C

GCTTCCGGAAACGGGAGC (((.(((....))).)))
folding enthalpy [1]: -40.1 kcal/mol
Tm [2]: 59.5 °C

GGTTTGGGAAACTAAGCC ((.((.(....).)).))
folding enthalpy [1]: -13.6 kcal/mol
Tm [2]: 30.2 °C

GGTTGAGGAAACTTGACC (((..((....))..)))
folding enthalpy [1]: -14.6 kcal/mol
Tm [2]: 32.1 °C

GGTTCCCCGAAAGGGACC (((..(((....))))))
folding enthalpy [1]: -17.9 kcal/mol
Tm [2]: 45 °C

GGGGTCGAAAGACGGCCC ((((((....)))..)))
folding enthalpy [1]: -22.1 kcal/mol
Tm [2]: 48.9 °C

GCTGAATCGAAAGATAGC (((..(((....))))))
folding enthalpy [1]: -17.3 kcal/mol
Tm [2]: 31.9 °C

GATCACGCCGGTGATC ((((((....))))))
folding enthalpy [1]: -38.7 kcal/mol
Tm [2]: 60.7 °C

GGTTAACGAAAGTTCACC (((.(((....))).)))
folding enthalpy [1]: -31.3 kcal/mol
Tm [2]: 43 °C

GGAAGACGAAAGTCATCC (((.(((....))).)))
folding enthalpy [1]: -26 kcal/mol
Tm [2]: 48.7 °C

GAGTTCGGAAACGAACTC (((((((....)))))))
folding enthalpy [1]: -39.4 kcal/mol
Tm [2]: 67.3 °C

GGCGGGGGAAACCTCGCC ((((.((....)).))))
folding enthalpy [1]: -32.4 kcal/mol
Tm [2]: 66.1 °C

GAGTCGGCGAAAGCCCTC (((..(((....))))))
folding enthalpy [1]: -9.6 kcal/mol
Tm [2]: 25.6 °C

GCTGTTGGAAACAATGGC ((..(((....)))..))
folding enthalpy [1]: -27.4 kcal/mol
Tm [2]: 39.9 °C

GCGAATTTCGC ((((...))))
folding enthalpy [1]: -24.8 kcal/mol
Tm [2]: 48.8 °C

CTTCGGAAACGAAG (((((....)))))
folding enthalpy [1]: -20.9 kcal/mol
Tm [2]: 50.3 °C

GAGTAGCCGAAAGGCCTC (((..(((....))))))
folding enthalpy [1]: -10.7 kcal/mol
Tm [2]: 38.4 °C

GAGCTACGAAAGTACCTC (((.(((....))).)))
folding enthalpy [1]: -19 kcal/mol
Tm [2]: 30.6 °C

GACCACGAAAGTGTCGTC ((((((....)))..)))
folding enthalpy [1]: -18.7 kcal/mol
Tm [2]: 44.8 °C

GCACCTCGAAAGAGCTGC (((.(((....))).)))
folding enthalpy [1]: -25.5 kcal/mol
Tm [2]: 42.2 °C

GATCTCAGTCGAGATC ((((((....))))))
folding enthalpy [1]: -35.1 kcal/mol
Tm [2]: 54.1 °C

GTTCAGGGAAACCCGAAC ((((.((....)).))))
folding enthalpy [1]: -31.7 kcal/mol
Tm [2]: 42.3 °C

GGAATTCGAAAGAAGTCC (((.(((....))).)))
folding enthalpy [1]: -37.5 kcal/mol
Tm [2]: 49.2 °C

CGGCCGGAAACGGGTCCG ((((((....)))..)))
folding enthalpy [1]: -18.6 kcal/mol
Tm [2]: 50.4 °C

GTCCGCGAAAGCGCAGAC ((((((....)))..)))
folding enthalpy [1]: -14.6 kcal/mol
Tm [2]: 40.8 °C

GCTACGGGAAACCACAGC (((..((....))..)))
folding enthalpy [1]: -21.4 kcal/mol
Tm [2]: 36 °C

GCTACGCGAAAGCCCAGC (((..((....))..)))
folding enthalpy [1]: -6.89 kcal/mol
Tm [2]: 33.3 °C

GCATCGCGAAAGCGCGGC ((..(((....)))..))
folding enthalpy [1]: -14.8 kcal/mol
Tm [2]: 44.7 °C

GATCATTGAAATGATC ((((((....))))))
folding enthalpy [1]: -36.8 kcal/mol
Tm [2]: 46 °C

GGTTAGCGAAAGCTTACC (((.(((....))).)))
folding enthalpy [1]: -23.2 kcal/mol
Tm [2]: 52 °C

GATCTTGACCAAGATC ((((((....))))))
folding enthalpy [1]: -38.3 kcal/mol
Tm [2]: 49.3 °C

GGAGATCGAAAGATTCC (((.(((....))))))
folding enthalpy [1]: -18.9 kcal/mol
Tm [2]: 36 °C

TGCGAGAAATCGCA (((((....)))))
folding enthalpy [1]: -18.2 kcal/mol
Tm [2]: 54.3 °C

GATCCTGTCAGGATC ((((((...))))))
folding enthalpy [1]: -36.7 kcal/mol
Tm [2]: 56.5 °C

GGACTTGAAAAAGTCC ((((((....))))))
folding enthalpy [1]: -41.9 kcal/mol
Tm [2]: 58.2 °C

GCTATCGAAAGATTAGC ((((((....))).)))
folding enthalpy [1]: -26.1 kcal/mol
Tm [2]: 42.7 °C

GCTTAGCGAAAGCTCGGC ((..(((....)))..))
folding enthalpy [1]: -17.7 kcal/mol
Tm [2]: 36.7 °C

GTAAACGAAAGTTTTTAC ((((((....)))..)))
folding enthalpy [1]: -12 kcal/mol
Tm [2]: 24.9 °C

GTATCTGGAAACAGATAC (((((((....)))))))
folding enthalpy [1]: -39.5 kcal/mol
Tm [2]: 56.1 °C

GATCCAGCATTGGATC ((((((....))))))
folding enthalpy [1]: -44.4 kcal/mol
Tm [2]: 56 °C

GATCGTTACGACGATC ((((((....))))))
folding enthalpy [1]: -39.9 kcal/mol
Tm [2]: 57.1 °C

GCTATGCGAAAGCCGAGC (((..((....))..)))
folding enthalpy [1]: -19 kcal/mol
Tm [2]: 39.4 °C

GAAGCCCGAAAGGGGTTC (((.(((....))).)))
folding enthalpy [1]: -36.8 kcal/mol
Tm [2]: 67.7 °C

GGCCCGCGAAAGCGCGCC (((.(((....))).)))
folding enthalpy [1]: -26.5 kcal/mol
Tm [2]: 64.4 °C

GATCCCCTAGGGGATC ((((((....))))))
folding enthalpy [1]: -44.1 kcal/mol
Tm [2]: 66.6 °C

GTCCATCGAAAGATAGAC (((.(((....))).)))
folding enthalpy [1]: -30.5 kcal/mol
Tm [2]: 35.2 °C

GTTGACGCGAAAGCGAAC (((..(((....))))))
folding enthalpy [1]: -12.9 kcal/mol
Tm [2]: 39 °C

GATCTTGTCTAAGATC ((((((....))))))
folding enthalpy [1]: -40.6 kcal/mol
Tm [2]: 48.4 °C

GCCGGGGCGAAAGCCGGC (((..(((....))))))
folding enthalpy [1]: -20 kcal/mol
Tm [2]: 69 °C

GCGTTTGGAAACGAATGC ((.((.(....).)).))
folding enthalpy [1]: -25.5 kcal/mol
Tm [2]: 36 °C

GATGTTGCGAAAGCAATC (((..(((....))))))
folding enthalpy [1]: -10.9 kcal/mol
Tm [2]: 32.7 °C

GATGACGAAAGTCACATC ((((((....)))..)))
folding enthalpy [1]: -8.72 kcal/mol
Tm [2]: 29.2 °C

CGTGGTCGGAAACGAACG (((..(((....))))))
folding enthalpy [1]: -16.3 kcal/mol
Tm [2]: 30.5 °C

GTGTCGGGAAACTGGCAC (((.(.(....).).)))
folding enthalpy [1]: -29.2 kcal/mol
Tm [2]: 45.9 °C

GGGCCTCCGAAAGGACCC (((..(((....))))))
folding enthalpy [1]: -21.2 kcal/mol
Tm [2]: 50.1 °C

GACAGGGGAAACTCTGTC (((((.(....).)))))
folding enthalpy [1]: -35 kcal/mol
Tm [2]: 48.1 °C

GAGATAGGAAACCATCTC (((((.(....).)))))
folding enthalpy [1]: -23.5 kcal/mol
Tm [2]: 34.1 °C

GGTAATGAAAATTACC ((((((....))))))
folding enthalpy [1]: -32.4 kcal/mol
Tm [2]: 48.4 °C

TTTCGGAAACGAAA (((((....)))))
folding enthalpy [1]: -18.3 kcal/mol
Tm [2]: 40.6 °C

TCCCTGAAAAGGGA (((((....)))))
folding enthalpy [1]: -15.6 kcal/mol
Tm [2]: 48.3 °C
